Assay results from article PMC11774189 (RSC Advances, 2025).
Like-named read-outs stand apart in the source and are kept apart here.

What was measured:
A549 cells [1] = experiment: Annexin-V FITC and PI flow cytometry assay for apoptosis; type: cell-based, human; conditions: 48 hours
Outline: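 A549 cells seeded at 5×10^5 per 25 cm² flask, treated 48 h with test compound (0.45, 0.9, 1.8 μM), DMSO 1% vehicle or camptothecin 2 μM. Harvested, washed in cold PBS, resuspended in binding buffer, stained with annexin V plus PI (1 mg mL⁻¹ stock), 15 min at 37 °C, diluted in binding buffer, analysed by flow cytometry. Quadrants: live, early apoptotic, late apoptotic, necrotic.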

[2] = system: Hek-293 human embryonic kidney cells; experiment: MTT cytotoxicity assay, Hek-293 cells; type: cell-based; conditions: for IC50: read-out: IC50, Hek-293; for fold lower cytotoxicity against Hek-293 cells than to A549: Hek-293 vs A549
[3] = system: KB (epidermoid carcinoma) cell line; experiment: MTT cytotoxicity assay, KB cells; type: cell-based, human; conditions: read-out: IC50, KB
[4] = system: HepG2 (hepatoma carcinoma) cell line; experiment: MTT cytotoxicity assay, HepG2 cells; type: cell-based, human; conditions: read-out: IC50, HepG2
[5] = system: A549 (non-small lung cancer) cell line; experiment: MTT cytotoxicity assay, A549 cells; type: cell-based, human; conditions: read-out: IC50, A549
[6] = system: MCF7 (breast cancer) cell line; experiment: MTT cytotoxicity assay, MCF7 cells; type: cell-based, human; conditions: read-out: IC50, MCF7
A549 cells [7] = experiment: Cell cycle analysis by PI flow cytometry; type: cell-based, human; conditions: 24 hours
Outline: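 A549 cells seeded at 3×10^5 per 25 cm² flask; exposed 24 h to test compound (0.45, 0.9, 1.8 μM) or DMSO 0.5%. Cells washed twice in PBS, fixed in ice-cold 70% ethanol at –20 °C for 2 h, pelleted, treated with RNase A (2.5 mg mL⁻¹) 15 min at 37 °C, stained 30 min with PI (1 mg mL⁻¹ stock), then flow cytometry for phase distribution.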

Molecule: CC[C@@]1(O)C(=O)OCc2c1cc1n(c2=O)Cc2cc3ccccc3nc2-1 [Camptothecin, reference compound]
- % early apoptosis cells (Q2-4) (A549 cells [1]; A549, 2 μM): 30.71%
- % late apoptosis cells (Q2-2) (A549 cells [1]; A549, 2 μM): 11.05%
- % necrotic cells (Q2-1) (A549 cells [1]; A549, 2 μM): 1.99%
- % total apoptosis cells (A549 cells [1]; A549, 2 μM): 41.76%

Molecule: O=C1OCC2=C1C1(C(=O)N(Cc3ccc(Cl)cc3)c3ccccc31)C1=C(N2)C(=O)c2ccccc2C1=O (stereo not drawn) [Compound 7j, 1′-(4-Chlorobenzyl)-3H-spiro[benzo[g]furo[3,4-b]quinoline-11,3′-indoline]-1,2′,5,10(4H)-tetraone]
- IC50 ([2]; Homo sapiens, HEK293, 72 h): 10.3 ± 1.06 µM
- IC50 ([3]; Homo sapiens, KB, 72 h): 5.6 ± 0.49 µM
- IC50 ([4]; Homo sapiens, HepG2, 72 h): 5.78 ± 0.61 µM
- IC50 ([5]; Homo sapiens, A549, 72 h): 6540 ± 690 nM
- IC50 ([6]; Homo sapiens, MCF7, 72 h): 4.09 ± 0.41 µM

Molecule: O=C1OCC2=C1C1(C(=O)Nc3ccccc31)C1=C(N2)C(=O)c2ccccc2C1=O (stereo not drawn) [Compound 7a, 3H-Spiro[benzo[g]furo[3,4-b]quinoline-11,3′-indoline]-1,2′,5,10(4H)-tetraone]
- IC50 ([2]; Homo sapiens, HEK293, 72 h): 4.89 ± 0.44 µM
- IC50 ([3]; Homo sapiens, KB, 72 h): 5.33 ± 0.62 µM
- IC50 ([4]; Homo sapiens, HepG2, 72 h): 5.33 ± 0.62 µM
- IC50 ([5]; Homo sapiens, A549, 72 h): 1980 ± 160 nM
- IC50 ([6]; Homo sapiens, MCF7, 72 h): 1.95 ± 0.21 µM

Molecule: Cc1ccc2c(c1)N(Cc1ccc(Br)cc1F)C(=O)C21C2=C(COC2=O)NC2=C1C(=O)c1ccccc1C2=O (stereo not drawn) [Compound 7m, 1′-(4-Bromo-2-fluorobenzyl)-6′-methyl-3H-spiro[benzo[g]furo[3,4-b]quinoline-11,3′-indoline]-1,2′,5,10(4H)-tetraone]
- IC50 ([2]; Homo sapiens, HEK293, 72 h): > 65 µM
- IC50 ([3]; Homo sapiens, KB, 72 h): 51.7 ± 1.78 µM
- IC50 ([4]; Homo sapiens, HepG2, 72 h): 47.5 ± 2.15 µM
- IC50 ([5]; Homo sapiens, A549, 72 h): 13300 ± 700 nM
- IC50 ([6]; Homo sapiens, MCF7, 72 h): 19.9 ± 0.89 µM

Molecule: O=C1OCC2=C1C1(C(=O)Nc3c(Br)cc(Br)cc31)C1=C(N2)C(=O)c2ccccc2C1=O (stereo not drawn) [Compound 7f, 5′,7′-Dibromo-3H-spiro[benzo[g]furo[3,4-b]quinoline-11,3′-indoline]-1,2′,5,10(4H)-tetraone]
- fold lower cytotoxicity against Hek-293 cells than to A549 [2]: about 7 fold
- IC50 ([2]; Homo sapiens, HEK293, 72 h): 6.7 ± 0.57 µM
- IC50 ([3]; Homo sapiens, KB, 72 h): 1.99 ± 0.22 µM
- % early apoptosis cells (Q2-4) (A549 cells [1]; A549, 0.45 μM): 1.76%
- % late apoptosis cells (Q2-2) (A549 cells [1]; A549, 0.45 μM): 1.26%
- % necrotic cells (Q2-1) (A549 cells [1]; A549, 0.45 μM): 0.64%
- % total apoptosis cells (A549 cells [1]; A549, 0.45 μM): 3.02%
- % early apoptosis cells (Q2-4) (A549 cells [1]; A549, 0.9 μM): 3.13%
- % late apoptosis cells (Q2-2) (A549 cells [1]; A549, 0.9 μM): 1.83%
- % necrotic cells (Q2-1) (A549 cells [1]; A549, 0.9 μM): 0.94%
- % early apoptosis cells (Q2-4) (A549 cells [1]; A549, 1.8 μM): 12.68%
- % late apoptosis cells (Q2-2) (A549 cells [1]; A549, 1.8 μM): 6.72%
- % necrotic cells (Q2-1) (A549 cells [1]; A549, 1.8 μM): 2.53%
- % total apoptosis cells (A549 cells [1]; A549, 1.8 μM): 19.4%
- IC50 ([4]; Homo sapiens, HepG2, 72 h): 3.28 ± 0.39 µM
- IC50 ([5]; Homo sapiens, A549, 72 h): 900 ± 90 nM
- % G0/G1 (A549 cells [7]; A549, 0.45 μM): 36.01%
- % G2/M (A549 cells [7]; A549, 0.45 μM): 13.49%
- % S (A549 cells [7]; A549, 0.45 μM): 47.96%
- % G0/G1 (A549 cells [7]; A549, 0.9 μM): 26.63%
- % G2/M (A549 cells [7]; A549, 0.9 μM): 4.17%
- % S (A549 cells [7]; A549, 0.9 μM): 67.93%
- % G0/G1 (A549 cells [7]; A549, 1.8 μM): 20.81%
- % G2/M (A549 cells [7]; A549, 1.8 μM): 13.61%
- % S (A549 cells [7]; A549, 1.8 μM): 63.88%
- IC50 ([6]; Homo sapiens, MCF7, 72 h): 1.84 ± 0.17 µM

Molecule: Cc1ccc2c(c1)C1(C(=O)N2)C2=C(COC2=O)NC2=C1C(=O)c1ccccc1C2=O (stereo not drawn) [Compound 7c, 5′-Methyl-3H-spiro[benzo[g]furo[3,4-b]quinoline-11,3′-indoline]-1,2′,5,10(4H)-tetraone]
- IC50 ([2]; Homo sapiens, HEK293, 72 h): 3.89 ± 0.4 µM
- IC50 ([3]; Homo sapiens, KB, 72 h): 3.46 ± 0.33 µM
- IC50 ([4]; Homo sapiens, HepG2, 72 h): 4.02 ± 0.45 µM
- IC50 ([5]; Homo sapiens, A549, 72 h): 1910 ± 200 nM
- IC50 ([6]; Homo sapiens, MCF7, 72 h): 4.17 ± 0.48 µM

Molecule: 4′,6′-Dimethyl-3H-spiro[benzo[g]furo[3,4-b]quinoline-11,3′-indoline]-1,2′,5,10(4H)-tetraone [Compound 7g]
- IC50 ([2]; MTT, 3 days incubation): 7.27 ± 0.78 µM
- IC50 ([3]; MTT, 3 days incubation): 4.85 ± 0.41 µM
- IC50 ([4]; MTT, 3 days incubation): 6.74 ± 0.68 µM
- IC50 ([5]; MTT, 3 days incubation): 1670 ± 170 nM
- IC50 ([6]; MTT, 3 days incubation): 2.62 ± 0.22 µM

Molecule: O=C1OCC2=C1C1(C(=O)N(Cc3ccc(C(F)(F)F)cc3)c3ccc(Cl)cc31)C1=C(N2)C(=O)c2ccccc2C1=O (stereo not drawn) [Compound 7l, 5′-Chloro-1′-(4-(trifluoromethyl)benzyl)-3H-spiro[benzo[g]furo[3,4-b]quinoline-11,3′-indoline]-1,2′,5,10(4H)-tetraone]
- IC50 ([2]; Homo sapiens, HEK293, 72 h): > 27.7 µM
- IC50 ([3]; Homo sapiens, KB, 72 h): 17.8 ± 1.68 µM
- IC50 ([4]; Homo sapiens, HepG2, 72 h): 15.1 ± 1.7 µM
- IC50 ([5]; Homo sapiens, A549, 72 h): 5930 ± 640 nM
- IC50 ([6]; Homo sapiens, MCF7, 72 h): 13.4 ± 1.23 µM

Molecule: O=C1OCC2=C1C1(C(=O)Nc3ccc(Cl)cc31)C1=C(N2)C(=O)c2ccccc2C1=O (stereo not drawn) [Compound 7b, 5′-Chloro-3H-spiro[benzo[g]furo[3,4-b]quinoline-11,3′-indoline]-1,2′,5,10(4H)-tetraone]
- IC50 ([2]; Homo sapiens, HEK293, 72 h): 3.32 ± 0.33 µM
- IC50 ([3]; Homo sapiens, KB, 72 h): 3.15 ± 0.21 µM
- IC50 ([4]; Homo sapiens, HepG2, 72 h): 2.32 ± 0.31 µM
- IC50 ([5]; Homo sapiens, A549, 72 h): 1410 ± 120 nM
- IC50 ([6]; Homo sapiens, MCF7, 72 h): 4.2 ± 0.5 µM

Molecule: Cc1c2ccncc2c(C)c2c1[nH]c1ccccc12 [Ellipticine, reference compound]
- IC50 ([2]; Homo sapiens, HEK293, 72 h): 5.64 ± 0.32 µM
- IC50 ([4]; Homo sapiens, HepG2, 72 h): 2.07 ± 0.12 µM
- IC50 ([5]; Homo sapiens, A549, 72 h): 1340 ± 80 nM
- IC50 ([6]; Homo sapiens, MCF7, 72 h): 2.07 ± 0.16 µM

Molecule: O=C1OCC2=C1C1(C(=O)Nc3ccc(Br)cc31)C1=C(N2)C(=O)c2ccccc2C1=O (stereo not drawn) [Compound 7d, 5′-Bromo-3H-spiro[benzo[g]furo[3,4-b]quinoline-11,3′-indoline]-1,2′,5,10(4H)-tetraone]
- IC50 ([2]; Homo sapiens, HEK293, 72 h): 3.52 ± 0.37 µM
- IC50 ([3]; Homo sapiens, KB, 72 h): 4.75 ± 0.41 µM
- IC50 ([4]; Homo sapiens, HepG2, 72 h): 4.34 ± 0.41 µM
- IC50 ([5]; Homo sapiens, A549, 72 h): 1620 ± 170 nM
- IC50 ([6]; Homo sapiens, MCF7, 72 h): 2.07 ± 0.26 µM

Molecule: O=C1OCC2=C1C1(C(=O)N(Cc3ccc(C(F)(F)F)cc3)c3ccccc31)C1=C(N2)C(=O)c2ccccc2C1=O (stereo not drawn) [Compound 7i, 1′-(4-(Trifluoromethyl)benzyl)-3H-spiro[benzo[g]furo[3,4-b]quinoline-11,3′-indoline]-1,2′,5,10(4H)-tetraone]
- IC50 ([2]; Homo sapiens, HEK293, 72 h): 4.04 ± 0.42 µM
- IC50 ([3]; Homo sapiens, KB, 72 h): 4.65 ± 0.44 µM
- IC50 ([4]; Homo sapiens, HepG2, 72 h): 4.5 ± 0.48 µM
- IC50 ([5]; Homo sapiens, A549, 72 h): 7370 ± 830 nM
- IC50 ([6]; Homo sapiens, MCF7, 72 h): 3.72 ± 0.35 µM

Molecule: O=C1OCC2=C1C1(C(=O)N(Cc3ccccc3)c3ccccc31)C1=C(N2)C(=O)c2ccccc2C1=O (stereo not drawn) [Compound 7h, 1′-Benzyl-3H-spiro[benzo[g]furo[3,4-b]quinoline-11,3′-indoline]-1,2′,5,10(4H)-tetraone]
- IC50 ([2]; Homo sapiens, HEK293, 72 h): 2.72 ± 0.19 µM
- IC50 ([3]; Homo sapiens, KB, 72 h): 3.96 ± 0.34 µM
- IC50 ([4]; Homo sapiens, HepG2, 72 h): 4.24 ± 0.38 µM
- IC50 ([5]; Homo sapiens, A549, 72 h): 1710 ± 190 nM
- IC50 ([6]; Homo sapiens, MCF7, 72 h): 3.73 ± 0.38 µM

Molecule: O=C1OCC2=C1C1(C(=O)N(Cc3ccc(C(F)(F)F)cc3)c3cc(Br)c(Br)cc31)C1=C(N2)C(=O)c2ccccc2C1=O (stereo not drawn) [Compound 7n, 5′,6′-Dibromo-1′-(4-(trifluoromethyl)benzyl)-3H-spiro[benzo[g]furo[3,4-b]quinoline-11,3′-indoline]-1,2′,5,10(4H)-tetraone]
- fold lower cytotoxicity against Hek-293 cells than to A549 [2]: ~22 fold
- fold lower cytotoxicity against Hek-293 cells than to MCF7 ([2]; Hek-293 vs MCF7): about 11 fold
- IC50 ([2]; Homo sapiens, HEK293, 72 h): 22.9 ± 2.2 µM
- IC50 ([3]; Homo sapiens, KB, 72 h): 4.36 ± 0.4 µM
- IC50 ([4]; Homo sapiens, HepG2, 72 h): 6.74 ± 0.73 µM
- IC50 ([5]; Homo sapiens, A549, 72 h): 1030 ± 130 nM
- IC50 ([6]; Homo sapiens, MCF7, 72 h): 2.11 ± 0.24 µM

Molecule: O=C1OCC2=C1C1(C(=O)N(Cc3ccc(Br)cc3F)c3ccccc31)C1=C(N2)C(=O)c2ccccc2C1=O (stereo not drawn) [Compound 7k, 1′-(4-Bromo-2-fluorobenzyl)-3H-spiro[benzo[g]furo[3,4-b]quinoline-11,3′-indoline]-1,2′,5,10(4H)-tetraone]
- IC50 ([2]; Homo sapiens, HEK293, 72 h): > 28 µM
- IC50 ([3]; Homo sapiens, KB, 72 h): 27.3 ± 2.15 µM
- IC50 ([4]; Homo sapiens, HepG2, 72 h): 20.9 ± 2.36 µM
- IC50 ([5]; Homo sapiens, A549, 72 h): 14000 ± 1590 nM
- IC50 ([6]; Homo sapiens, MCF7, 72 h): 15.1 ± 1.59 µM
